From ChEMBL document CHEMBL3243993, “Cardenolide analogues. 4. (20R)- and (20S)-Cardanolides: on the roles of the 20(22)-ene and 14beta-hydroxyl in genin activity” (J Med Chem, 1979) come the findings set out here.

The nature of data set [1]: Inhibition of rat brain (Na+,K+)ATPase in presence of appropriate Mg2+ and Na+. The conditions noted are these: read-out: I50.
The nature of data set [2]: Inhibition of rat brain (Na+,K+)ATPase incubated for 10 mins followed by Kcl added in presence of appropriate Mg2+ and Na+. The conditions noted are these: read-out: I50. The method, boiled down:
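Steroids added in ethanol to the (Na+,K+)ATPase tubes, at most 20 μL ethanol per tube. After 10 min, KCl was added to start (Na+,K+)ATPase activity. Where a steroid was insoluble in the medium, no precise value could be obtained.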

Data set [3] in a line: Solubility of the compound in steroid medium. Format: physicochemical. The method, boiled down:
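Observed in the (Na⁺,K⁺)ATPase assay medium. Steroids were added in ethanol to the enzyme tubes, at no more than 20 μL ethanol per tube. After 10 min, KCl was added to start (Na⁺,K⁺)ATPase activity.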

Consider `C=C1C(=O)OC[C@@H]1[C@H]1CC[C@]2(O)[C@@H]3CC[C@@H]4C[C@@H](O)CC[C@]4(C)[C@H]3CC[C@]12C`, for which the IC50 in data set [1] and in data set [2] was 70 µM throughout.
Take `C=C1C(=O)OC[C@H]1[C@H]1CC=C2[C@@H]3CC[C@@H]4C[C@@H](O)CC[C@]4(C)[C@H]3CC[C@@]21C`: the IC50 in data set [1] and in data set [2] was 100 µM each time. The solubility entry in data set [3] is listed as “Insoluble”.
Consider `C[C@]12CC[C@H](O)C[C@H]1CC[C@@H]1[C@@H]2CC[C@]2(C)[C@@H](C3=CC(=O)OC3)CC[C@]12O` [DIGITOXIGENIN], for which the IC50 in data set [1] and in data set [2] was 0.35 µM each time.
As for `C[C@]12CC[C@H](O)C[C@H]1CC[C@@H]1[C@@H]2CC[C@]2(C)[C@@H]([C@@H]3COC(=O)C3)CC[C@]12O`, the IC50 in data set [1] turned out to be 14 µM; in data set [2], 11 µM.
For `C=C1C(=O)OC[C@@H]1[C@H]1CC=C2[C@@H]3CC[C@@H]4C[C@@H](O)CC[C@]4(C)[C@H]3CC[C@@]21C`, the IC50 in data set [1] was 30 µM; in data set [2] it was 20 µM.
On the same counts, the results for `C[C@]12CC[C@H](O)C[C@H]1CC[C@@H]1[C@@H]2CC[C@]2(C)[C@@H]([C@H]3COC(=O)C3)CC[C@]12O` are 14 µM and 12 µM.
Regarding `C=C1C(=O)OC[C@H]1[C@H]1CC[C@]2(O)[C@@H]3CC[C@@H]4C[C@@H](O)CC[C@]4(C)[C@H]3CC[C@]12C`, the IC50 in data set [1] turned out to be 70 µM; in data set [2], 60 µM.
